Measured values from different studies.
Compare with care: the assays were run in different laboratories.
CA12: Carbonic anhydrase 12 (CA12, Homo sapiens, UniProt O43570)
USP51: Ubiquitin carboxyl-terminal hydrolase 51 (USP51, Homo sapiens, UniProt Q70EK9)
DRD3: D(3) dopamine receptor (DRD3, Homo sapiens, UniProt P35462)
SLC6A3: Sodium-dependent dopamine transporter (SLC6A3, Homo sapiens, UniProt Q01959)

The inhibition of `O=C1NC(=S)C(=Cc2cn(-c3ccccc3)nc2-c2ccc(Br)cc2)S1` is reported as 49.8% (CA12; enzyme activity; inhibitor; absorbance; 10 µM).
`CC(=O)c1ccc(O)c(C(=O)O)c1` gave an inhibition of 29% (USP51; enzyme activity; inhibitor; 5 µM).
`CCOC(=O)C1CSc2[nH]c(=O)sc2C1c1cn(-c2ccccc2)nc1-c1ccc(Br)cc1` (stereo not drawn) gave an inhibition of 55.8% (CA12; enzyme activity; inhibitor; absorbance; 1 µM).
With `COc1ccc(S(N)(=O)=O)cc1C(=O)NCCCN1CCN(c2ccccc2C)CC1` the inhibition was 22.8% (DRD3; enzyme activity; inhibitor; 10 µM).
For `Cc1ccc(-c2nn(-c3ccccc3)cc2C2c3sc(=O)[nH]c3SC3C(=O)N(c4ccccc4)C(=O)C32)cc1` (stereo not drawn), the inhibition was 73.9% (CA12; enzyme activity; inhibitor; absorbance; 10 µM).
`Cc1cccc(N2CCN(CC(O)COc3ccc4ccccc4c3)CC2)c1C` (stereo not drawn) has an inhibition of 52.9% (DRD3; enzyme activity; inhibitor; 10 µM).
The inhibition of `CCOC(=O)C1CSc2[nH]c(=O)sc2C1c1cn(-c2ccccc2)nc1-c1ccc(C)cc1` (stereo not drawn) is reported as 11.9% (CA12; enzyme activity; inhibitor; absorbance; 10 nM).
`O=C1C[C@@H](c2ccccc2)Oc2cc(O)cc(O)c21` has an inhibition of 2% (USP51; enzyme activity; inhibitor; 5 µM).
For `Clc1ccc(CC2CCN(CCCCn3nnnc3C(c3ccccc3)c3ccccc3)CC2)cc1Cl`, the inhibition was 67.7% (SLC6A3; transporter uptake; inhibitor; HEK293; 1 µM).
The inhibition of `CCOC(=O)C1CSc2[nH]c(=O)sc2C1c1cn(-c2ccccc2)nc1-c1ccc(OC)cc1` (stereo not drawn) is reported as 58.2% (CA12; enzyme activity; inhibitor; absorbance; 1 µM).
`O=C(O)CC(O)C(=O)O` (stereo not drawn) has an inhibition of 31% (USP51; enzyme activity; inhibitor; 5 µM).
`OC(CNCc1cccc(Oc2nnnn2-c2ccccc2)c1)c1ccccc1` (stereo not drawn) gave an inhibition of 29.3% (DRD3; enzyme activity; inhibitor; 10 µM).
`OC[C@H]1NC[C@H](O)[C@@H](O)[C@@H]1O` has an inhibition of 0% (USP51; enzyme activity; inhibitor; 5 µM).
The inhibition of `COc1cc(CNCCc2c[nH]c3ccccc23)cc(Cl)c1OCC(N)=O` is reported as 39.6% (DRD3; enzyme activity; inhibitor; 10 µM).
With `O=C(c1ccc(Cl)cc1)N(Cc1ccccc1)C1CCCCC1` the inhibition was 48.8% (SLC6A3; cell-free assay; 10 µM).
`Clc1ccc(C(c2ccc(Cl)cc2)c2nnnn2CCCN2CCC(Cc3ccccc3)CC2)cc1` gave an inhibition of 90.8% (SLC6A3; transporter uptake; inhibitor; HEK293; 1 µM).
The inhibition of `O=C1C2CCCN2C(=O)N1CCCCN1CCN(c2cccc(C(F)(F)F)c2)CC1` (stereo not drawn) is reported as 42.5% (DRD3; enzyme activity; inhibitor; 10 µM).
`COc1cc2c(cc1OC)-c1cc3ccc(OC)c(OC)c3c[n+]1CC2` has an inhibition of 51% (USP51; enzyme activity; inhibitor; 5 µM).
`CCOC(=O)C1CSc2[nH]c(=O)sc2C1c1cn(-c2ccccc2)nc1-c1ccccc1` (stereo not drawn) gave an inhibition of 27.5% (CA12; enzyme activity; inhibitor; absorbance; 0.1 µM).
For `CC(C)Oc1ccc2c(=O)c(-c3ccccc3)coc2c1`, the inhibition was 43% (USP51; enzyme activity; inhibitor; 5 µM).
With `Clc1ccc(C(c2ccc(Cl)cc2)c2nnnn2CCCCN2CCC(Cc3ccc(Cl)c(Cl)c3)CC2)cc1` the inhibition was 62.6% (SLC6A3; transporter uptake; inhibitor; HEK293; 1 µM).
The inhibition of `Cc1ccccc1N1CCN(CCCCN2C(=O)C3CCCN3C2=O)CC1` (stereo not drawn) is reported as 47.3% (DRD3; enzyme activity; inhibitor; 10 µM).
For `CC[C@H]1CN2CCc3cc(OC)c(OC)cc3[C@@H]2C[C@@H]1C[C@H]1NCCc2cc(OC)c(OC)cc21`, the inhibition was 20% (USP51; enzyme activity; inhibitor; 5 µM).
For `CC(=O)Nc1ccc(N2C(=O)CC(NCCc3ccccc3)C2=O)cc1` (stereo not drawn), the inhibition was 5.54% (DRD3; enzyme activity; inhibitor; 10 µM).
`Fc1ccc(C(c2ccc(F)cc2)c2nnnn2CCCN2CCC(Cc3ccccc3)CC2)cc1` has an inhibition of 93.5% (SLC6A3; transporter uptake; inhibitor; HEK293; 1 µM).
`N#CC1CSc2[nH]c(=O)sc2C1c1cn(-c2ccccc2)nc1-c1ccc(Br)cc1` (stereo not drawn) gave an inhibition of 28.1% (CA12; enzyme activity; inhibitor; absorbance; 10 nM).
For `Clc1ccc(C(c2ccccc2)c2nnnn2CCCCN2CCC(CCCc3ccccc3)CC2)cc1` (stereo not drawn), the inhibition was 69% (SLC6A3; transporter uptake; inhibitor; HEK293; 1 µM).
For `COc1cc(OC)c(OC)cc1CN1CCN(Cc2c[nH]c3ccccc23)CC1`, the inhibition was 8.6% (DRD3; enzyme activity; inhibitor; 10 µM).
The inhibition of `CCOC(=O)C1CSc2[nH]c(=O)sc2C1c1cn(-c2ccccc2)nc1-c1ccc(Cl)cc1` (stereo not drawn) is reported as 73.2% (CA12; enzyme activity; inhibitor; absorbance; 1 µM).
For `COc1ccc(-c2oc3c(CC=C(C)C)c(O[C@@H]4O[C@H](CO)[C@@H](O)[C@H](O)[C@H]4O)cc(O)c3c(=O)c2O[C@@H]2O[C@@H](C)[C@H](O)[C@@H](O)[C@H]2O)cc1`, the inhibition was 7% (USP51; enzyme activity; inhibitor; 5 µM).
